A word on the viability: it is a read-out of living cells in per cent, often relative to untreated cells. As usually defined, the inhibition is the change of the read-out against control, counted positive when it falls.

The source of these data is PubChem BioAssay.

Unmarked numbers belong to inactive results. Records with an inconclusive call do not appear. Active and inactive are the calls of the source.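 Rule for the calls, unless noted: active = RAM network inhibition above 8.4% in each of two replicates, 3 SD over the compound average; inconclusive = above 8.4% inhibition in only one replicate; inactive = 8.4% inhibition or less in each replicate.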

Test [1] in a line: S. cerevisiae growth inhibition in permissive medium (OD615), pilot counter-assay for S. cerevisiae lifespan shortening project, permissive growth control (AID 705;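 active = growth inhibition above 25% in both replicates, a cutoff set 3 SD above the mean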). Conditions: OD615, 24 h, at 10 µM, hits give high values. A digest of the protocol: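 System: engineered DeaD yeast; Medium: permissive raffinose/galactose medium; Compound dosing: 10 µM single dose, 0.25% DMSO; Incubation: 4 h cell pre-growth, 24 h exposure at 30 °C; Technique: OD at 615 nm; Evaluation: growth inhibition from lowered OD615 after 24 h.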

Test [2] can be described thus: S. cerevisiae growth inhibition in restrictive medium, OD615, pilot screen, restrictive growth control, yeast lifespan reduction project (AID 706;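 active = growth inhibition above a set limit, 3 SD over mean compound inhibition, in both replicates, cut at about 43% in these data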;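 note: modified DeaD lifespan yeast strain shifted to restrictive glucose medium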). Conditions: OD615, 48 h, at 10 µM, hits give high values. A digest of the protocol:
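Material: modified S. cerevisiae; buffer or medium: CSMM-D glucose medium; doses: one concentration, 10 µM final, 0.25% DMSO; incubation: 48 h compound exposure at 30 °C; detection: optical density at 615 nm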

The nature of test [3]: doxorubicin toxicity protection in MRP-1 cells – H69AR cells, CellTiter-Glo, duplicate, MRP-1 activator project, pilot screen (AID 807;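 active = viability increase at or above a cutoff of the median across tested compounds plus 3 SD, cut at about 8.5% in these data, passing the limit was not always enough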;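 note: compound pretreatment 18-22 h then 72 h combined with doxorubicin; 0% = doxorubicin alone and 100% = vehicle without doxorubicin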). Conditions: H69AR viability with doxorubicin, CellTiter-Glo luminescence; at 10 µM; hits give high values. (ATP-based viability assays read luminescence as a measure of living cells.)
Test [4] can be described thus: viability of HCT116 without oncogenic beta-catenin – human colon tumor cells, pilot screen (AID 823;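 active = cell viability at or below a set limit in both duplicate runs, the limit being the all-compound median minus 4 SD, cut at about 23% in these data, passing the limit was not always enough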;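 note: 0% = wells killed by 20 µM Hyamine and 100% = untreated DMSO cell wells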). The conditions noted are these: HCT116 beta-catenin knockout viability, CellTiter-Glo, 60 h; at 10 µM; hits give low values.
The nature of test [5]: viability of PTEN-null HCT116 cells – cell-based, HCT116 clonal line, CellTiter-Glo, pilot screen (AID 824;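 active = viability at or below 27.92% in each of two runs, the all-compound median minus 4 SD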;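 note: 0% = 20 µM Hyamine control and 100% = vehicle cell control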). The conditions noted are these: HCT116 PTEN-deleted viability, 60 h, at 10 µM, hits give low values.
The nature of test [6]: RAM pathway blockade in budding yeast – dse1pr::URA3 reporter, 5-FOA selection, pilot screen (AID 869;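 active = inhibition over a set limit, the all-compound mean plus 3 SD, in both replicate runs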;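 note: 0% = DMSO wells with no growth and 100% = 10 µM 1-NA-PP1 with full growth; RAM network block rescues cells from 5-FOA so hits raise OD615 growth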). Conditions: S. cerevisiae dse1pr::URA3 5-FOA growth, OD615, 2 d; at 10 µM; hits give high values; strain carries analog-sensitive mutant Cbk1 kinase.
Test [7] is described as follows: RAM signaling pathway blockade in yeast – S. cerevisiae, Pdr1DBD-CYC8 efflux-inhibited sensitized strain, primary screen (AID 1298).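 Note: 0% = DMSO untreated cells without growth and 100% = 10 µM 1-NA-PP1 full growth; higher means more yeast growth rescued from 5-FOA killing.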 The conditions noted are these: S. cerevisiae cbk1-as DSE1-URA3 strain, 5-FOA growth OD615, 2 d; at 50 µM; hits give high values.

In the case of `COc1ccccc1OCc1nc(C#N)c(N2CC(C)CC(C)C2)o1` (stereo unspecified), the growth inhibition in test [1] was -10.7%; in test [2] it was -24.8%. Moreover, in test [3], the viability increase was -2.5%. The viability in test [4] is 71.7%; in test [5], 72.9%. Also, in test [6], the inhibition was 1.48%. Besides, in test [7], the RAM network inhibition was 9.85%.
For the molecule `CCOc1ccc(C2CC(c3cccc(C)c3)n3nc(N)nc3N2)cc1` (stereo unspecified), the growth inhibition in test [1] was 2.79%; in test [2] it was 11.8%. Also, the viability increase in test [3] is -0.49%. Besides, the viability in test [4] is 91.7%; in test [5], 83.2%. Also, in test [6], the inhibition is 1.02%. The RAM network inhibition in test [7] is 2.03%.
As to `CCOC(=O)CSC(CC)C(=O)Nc1nnc(CC)s1` (stereo unspecified), the growth inhibition is -15.4% in test [1] and -6% in test [2]. Moreover, the viability increase in test [3] was 2.67%. Moreover, the viability in test [4] was 102%; in test [5], 96.6%. The inhibition in test [6] was 0.62%. Also, the RAM network inhibition in test [7] is -0.27%.
For the molecule `CCCNS(=O)(=O)c1cccc2cccnc12`, the growth inhibition was -6.87% in test [1] and 6.17% in test [2]. The viability increase in test [3] was -1.58%. The viability in test [4] is 101%; in test [5] it was 96.5%. In addition, the inhibition in test [6] was 1.89%. The RAM network inhibition in test [7] was 0.72%.
As for `Cn1cccc1Cc1nnc(SCC(=O)N2CCCCCC2)n1-c1ccc(F)cc1`, the results for the growth inhibition in test [1] and in test [2] were 0.935% and 18%, respectively. In addition, the viability increase in test [3] is -1.67%. The viability in test [4] is 84%; in test [5], 88.5%. Also, in test [6], the inhibition is 1.27%. For the same molecule, the RAM network inhibition in test [7] was 4.48%.
`CCCC(=O)c1ccc(N2CCCCCC2)c(F)c1`: the figures for the growth inhibition in test [1] and in test [2] were -13.2% and -2.93%, respectively. In addition, the viability increase in test [3] is 3.64%. The viability was 85.9% in test [4] and 87.3% in test [5]. Further, the inhibition in test [6] is 1.73%. For the same molecule, the RAM network inhibition in test [7] was 1.5%.
`CCOC(=O)c1ccc2[nH]c(C)cc(=O)c2c1`: the growth inhibition was -1.86% in test [1] and 1.21% in test [2]. Also, the viability increase in test [3] was -0.4%. In addition, the viability in test [4] and in test [5] was 98% in each case. Moreover, the inhibition in test [6] is 1.35%. In test [7], the RAM network inhibition was 9.46%.
Regarding `O=C(NCc1cccnc1)c1cccc(S(=O)(=O)N2CCOCC2)c1`, the growth inhibition in test [1] was -7.59%; in test [2], 1.51%. Further, in test [3], the viability increase is 0.32%. For the same molecule, the viability in test [4] is 103%; in test [5] it was 101%. The inhibition in test [6] was 1.6%. Also, the RAM network inhibition in test [7] was 0.62%.
Turning to `CCOC(=O)N1CCN(c2nc(=S)n(-c3ccccc3)c(C)c2C(C)=O)CC1`, the growth inhibition in test [1] was 14.8%; in test [2] it was 28.8%. In addition, the viability increase in test [3] was -1.09%. In addition, the viability is 98.8% in test [4] and 101% in test [5]. Besides, in test [6], the inhibition is 1.26%. For the same molecule, the RAM network inhibition in test [7] is 2.67%.
As for `CCN(CCC(=O)Nc1cc(OC)cc(OC)c1)Cc1ccccc1`, the growth inhibition in test [1] is 1.21%; in test [2], -14.7%. Besides, the viability increase in test [3] is -2.96%. For the same molecule, the viability in test [4] was 84.4%; in test [5], 85.8%. Besides, the inhibition in test [6] was 2.68%. Further, the RAM network inhibition in test [7] is 3.12%.
Consider `O=C(NC1CC1)c1ccc(CSCc2cccc(F)c2)o1`, for which the growth inhibition is 3.53% in test [1] and 3.37% in test [2]. For the same molecule, in test [3], the viability increase is -2.78%. In addition, the viability was 82.3% in test [4] and 86.3% in test [5]. Moreover, in test [6], the inhibition was 1.08%. For the same molecule, the RAM network inhibition in test [7] is 4.29%.
Regarding `COCCSc1nc2c(c(=O)[nH]c(=O)n2C)n1CCC(C)C`, the growth inhibition is -19.7% in test [1] and -18.9% in test [2]. The viability increase in test [3] is -1.88%. For the same molecule, the values for the viability in test [4] and in test [5] were 103% and 97.3%, respectively. Also, the inhibition in test [6] is 1.55%. For the same molecule, the RAM network inhibition in test [7] was 2.8%.
On to `COc1ccc(C2N(c3ccc(OC)cc3)C(=O)C3CCCN32)cc1` (stereo unspecified), for which the growth inhibition in test [1] was -3.41%; in test [2], 2.04%. Besides, the viability increase in test [3] is -1.64%. In addition, the viability was 106% in test [4] and 102% in test [5]. In test [6], the inhibition is 0.67%. The RAM network inhibition in test [7] was -0.16%.
`CC(C)Sc1nnc(Cn2c(=O)sc3ccccc32)n1-c1ccccc1`: the growth inhibition in test [1] was 1.75%; in test [2], -10.2%. Moreover, the viability increase in test [3] is -0.05%. Moreover, the figures for the viability in test [4] and in test [5] were 87.1% and 86.5%, respectively. The inhibition in test [6] is -0.63%. The RAM network inhibition in test [7] was 5.84%.
On to `CCOC(=O)COn1c(=O)c(=O)n(O)c2ccccc21`, for which the results for the growth inhibition in test [1] and in test [2] were -14.5% and -14.8%, respectively. Further, the viability increase in test [3] was -4.99%. Moreover, the viability in test [4] was 87.2%; in test [5], 87.1%. The inhibition in test [6] is 1.54%. Moreover, the RAM network inhibition in test [7] is 1.4%.
Regarding `COc1cccc(C2c3c(oc4ccc(F)cc4c3=O)C(=O)N2CCCN2CCOCC2)c1` (stereo unspecified), the growth inhibition in test [1] is -9.58%; in test [2], -6.59%. Further, the viability increase in test [3] was -1.59%. The viability in test [4] and in test [5] was 105% throughout. Also, the inhibition in test [6] is 1.25%. Besides, the RAM network inhibition in test [7] was 4.33%.
For `O=C(CC1Oc2ccccc2NC1=O)NCCc1ccccc1` (stereo unspecified), the growth inhibition in test [1] was -0.525%; in test [2], 0.925%. Further, the viability increase in test [3] is 0.98%. Further, the viability in test [4] was 107%; in test [5], 105%. Further, the inhibition in test [6] is 2.94%. The RAM network inhibition in test [7] is 9.58%.
Take `CCOc1ccc2nc(NC(=O)c3ccoc3C)sc2c1`: the growth inhibition in test [1] is 1.53%; in test [2], -12.2%. Besides, in test [3], the viability increase was -6.35%. The viability was 19.1% (active) in test [4] and 17.1% (active) in test [5]. Besides, in test [6], the inhibition is 1.03%. Further, the RAM network inhibition in test [7] is 2.4%.
